Source: PubChem
In the library only some 2.9% were active in any assay of this set; here they are far more common.
SIAE primary: inhibitors of human sialic acid acetylesterase SIAE | AID 1053197 | SIAE FP-Rh probe binding, fluorescence polarization | Q9HAT2 | inhibition, % at 9.66 µM | hit rate 0.69% among 370,000;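 active = inhibition above a cutoff: mean of compounds within the control limits plus 3 SD of those, cut at about 17% in these data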
Target sequence (Q9HAT2 whole entry, looked up): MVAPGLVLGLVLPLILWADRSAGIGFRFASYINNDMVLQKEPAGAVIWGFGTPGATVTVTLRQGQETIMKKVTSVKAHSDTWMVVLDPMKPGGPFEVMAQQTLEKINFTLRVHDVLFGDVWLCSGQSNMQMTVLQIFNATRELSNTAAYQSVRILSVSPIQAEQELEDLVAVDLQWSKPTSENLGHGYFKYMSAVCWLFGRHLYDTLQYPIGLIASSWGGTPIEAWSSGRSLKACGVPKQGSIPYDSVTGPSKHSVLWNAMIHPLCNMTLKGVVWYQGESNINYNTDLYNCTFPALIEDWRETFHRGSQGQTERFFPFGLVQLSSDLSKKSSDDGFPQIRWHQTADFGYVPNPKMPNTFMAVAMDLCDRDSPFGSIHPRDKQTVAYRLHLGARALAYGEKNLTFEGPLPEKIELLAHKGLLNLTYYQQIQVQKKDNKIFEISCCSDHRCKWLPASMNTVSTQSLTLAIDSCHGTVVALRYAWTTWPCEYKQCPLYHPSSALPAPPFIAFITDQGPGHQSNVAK
mABHD4 FP: inhibitors of mouse ABHD4; Q8VD66; purified mABHD4, FP-Rh probe fluorescence polarization; inhibition, % at 8.92 µM; hit rate 0.54% among 370,000; AID 720543;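 active = inhibition exceeding the mean over every tested compound plus 3 SD, cut at about 30% in these data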
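system = mouse ABHD4 enzyme, wild type | medium = HEPES pH 7.0, NaCl, Pluronic buffer | also added = FP-Rh probe | incubation = Enzyme–compound pre-incubation 45 min, then probe 60 min, both 25 °C | technique = fluorescence polarization, excitation 525 nm, emission 598 nm, BODIPY TMR filters | controls = S159A mutant high control, sample median low control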
TCR CD3 inh: human TCR-CD3 binding inhibition; TAMRA-labeled TCR probe fluorescence, biochemical; inhibition, % at 9.4 µM; hit rate 0.37% among 360,000; AID 651800; in the data active = inhibition above about 19%;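 note: recombinant mutant TCR 2C K166C tagged with TAMRA read by polarization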
PAD4 inh: blocks human protein arginine deiminase 4; recombinant PAD4, RCA probe fluorescence polarization; Q9UM07; AID 485272; inhibition, % at 6.36 µM; hit rate 0.41% among 330,000;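 active = percent inhibition above a cutoff equal to the mean of all tested compounds plus 3 SD, cut at about 15% in these data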
HTRA1 inhibitor: blocks human HTRA1 serine peptidase | Q92743 | recombinant HTRA1, FP-rhodamine activity-based probe, fluorescence polarization | inhibition, % at 5.96 µM | hit rate 0.5% among 340,000 | AID 504803; in the data active = inhibition above about 36%
PRMT1 FP inh: inhibitors of human PRMT1. Q99873. recombinant PRMT1, activity-based probe fluorescence polarization. inhibition, % at 2.79 µM. hit rate 1.3% among 370,000;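 active = inhibition above about 21% made by adding two undisclosed values, limit read from the data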
HTRA1 conf: HTRA1 (human) inhibition, confirmation. shares compounds with HTRA1 inhibitor. hit rate 66% among 1,600. inhibition, % at 5.96 µM. recombinant HTRA1, FP-rhodamine activity-based probe, fluorescence polarization;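 active = mean inhibition over three repeats above a set limit taken from the earlier primary screen, cut at about 37% in these data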;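 note: inhibitors block probe binding so polarization drops and inhibition rises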
Hits are given with their value; i = inactive; nt = no result shown.

SMILES	SIAE primary	mABHD4 FP	TCR CD3 inh	PAD4 inh	HTRA1 inhibitor	PRMT1 FP inh	HTRA1 conf
CC1=NN(c2ccccc2)C(=O)/C1=C/c1ccc(Cl)cc1	i	i	i	nt	i	i	nt
COc1ccc(-c2cc3ccccc3n2CC(O)Cn2nc(C)cc2C)cc1 (stereo not given)	i	i	i	i	38	i	i
Oc1c(CN2CCCCC2)cc(COCc2ccccc2)c2cccnc12	i	i	i	i	65	i	72
Oc1c(CN2CCN(c3ccccn3)CC2)cc(Cl)c2cccnc12	nt	nt	nt	i	39	nt	58
O=C1NN(c2ccc(Br)cc2)C(=O)/C1=C\c1ccc(O)cc1O	i	i	i	i	i	i	nt
COc1ccc(S[C@]2(C(=O)N3CCCC3)CC(=O)N(S(=O)(=O)c3ccc(F)cc3)[C@@H]2c2ccc(OC)cc2)cc1	i	i	nt	nt	nt	i	nt
CCOC(=O)C(=O)NCc1ccc(/C=C2/N=C(C)C(C(=O)OCC)=C2O)o1	i	i	i	i	i	i	nt
O=C(N/N=C/c1c[nH]c2ccccc12)c1ccc(O)c(O)c1	i	i	i	i	53	i	82
CCCC(=O)NC(c1cccs1)c1cc(Cl)c2cccnc2c1O (stereo not given)	i	i	i	i	63	i	56
CCN(CC)CCCNC(=O)CSc1nc2cccnc2n1C	i	i	nt	nt	nt	i	nt
COc1ccc(C(C)=O)c(OC(=O)c2ccc(OC)c(OC)c2)c1	i	i	i	i	i	i	nt
O=C(OCCc1ccccc1)c1cc(O)c(O)c(O)c1	i	i	i	i	56	i	87
COc1cccc(Nc2nc(C(C)N)cs2)n1 (stereo not given)	i	i	i	nt	nt	i	nt
CC(N=Cc1cccc(O)c1O)c1ccccc1 (stereo not given)	nt	nt	nt	i	66	nt	100
Oc1c(Cl)cc(Cl)cc1/C=C/c1ccc2cccc(O)c2n1	i	i	i	i	37	i	48
CCNC(=O)N(C)[C@H]1C[C@H]2c3[nH]c4cccc(-c5ccc6c(c5)OCO6)c4c3CCN2C[C@H]1[C@H](C)O	i	i	nt	nt	nt	i	nt
Cc1ccccc1NC(=O)N(C)[C@H]1C[C@H]2c3[nH]c4c(-c5ccccc5)cccc4c3CCN2C[C@H]1[C@H](C)O	i	i	nt	nt	nt	i	nt
C[C@@H]1CN([C@@H](C)CO)C(=O)c2cc(NC(=O)Nc3ccc4c(c3)OCO4)ccc2O[C@H]1CN(C)S(=O)(=O)c1ccc(F)cc1	i	i	i	i	i	i	nt
CCCC(=O)NC(c1ccc2c(c1)OCO2)c1cc(Cl)c2cccnc2c1O (stereo not given)	nt	nt	nt	i	62	nt	59
Cc1cccc2sc(NNC(=O)c3cc(-c4cccs4)nc4ccccc34)nc12	i	i	i	i	44	i	42
O=c1[nH]c(=O)n(C2OC(CO)C(O)C(O)C2O)cc1F (stereo not given)	i	i	i	nt	nt	i	nt
CCCCNc1c(-c2cccc(SC(C)CC)c2)nc2ccc(Cl)cn12 (stereo not given)	i	i	i	i	i	i	nt
CC(C)C[C@H](NC1(C(=O)NC2CCCCC2)CCN(C)CC1)C(=O)NCC(c1ccccc1)c1ccccc1	i	i	nt	nt	nt	i	nt
COc1cccc(C2Nc3c(F)cc(Br)cc3C3C=CCC32)c1OC (stereo not given)	i	i	i	i	44	i	i
Nc1ncnc(Oc2cccc3cccnc23)c1[N+](=O)[O-]	i	i	i	i	40	i	i
SMILES	SIAE primary	mABHD4 FP	TCR CD3 inh	PAD4 inh	HTRA1 inhibitor	PRMT1 FP inh	HTRA1 conf
Cc1ccccc1N=Cc1cccc(O)c1O	nt	nt	nt	i	49	nt	i
Cc1cccc(NC(=O)COc2coc(CN3CCN(c4ccccc4)CC3)cc2=O)c1C	i	i	i	i	57	i	i
Cc1ccccc1CNC(=O)c1cccc2c1C(=O)N(Cc1cccnc1)C2	i	i	nt	nt	nt	i	nt
COc1ccc2c(c1)c(C(=O)N/N=C/c1ccc(O)c(O)c1)c(C)n2C	i	i	i	i	43	i	64
CN(C)c1ccc(C=c2c3ccccc3n3c2c2ccccc2[n+]3C)cc1	17	58	31	nt	87	i	90
O=S(=O)(c1ccc(F)cc1)N1CCN(Cc2cc3c(cc2Br)OCCO3)CC1	i	i	i	i	i	i	nt
CN(C)C1CCN(Cc2cc(COCc3ccccc3)c3cccnc3c2O)C1 (stereo not given)	nt	nt	nt	i	54	nt	76
Cc1ccc(CNc2ccc(N3CCOCC3)cc2)s1	i	i	i	i	36	i	i
COC(=O)c1ccc(CC(=O)c2ccc(O)cc2O)o1	nt	nt	nt	i	i	nt	nt
NC(=O)/C(=N\OC(=O)c1ccco1)c1nc(-c2ccc(Br)cc2)cs1	i	i	i	i	67	i	47
O=C(Nc1ccc(Nc2ccccc2)cc1)c1ccco1	i	i	i	i	38	i	i
OCCN1CCN(Cc2cc(Cl)c3cccnc3c2O)CC1	i	i	i	i	52	i	54
Cc1cc(N(CCO)CCO)ccc1C(c1ccc(N(CCO)CCO)cc1C)c1ccccc1Cl	i	i	i	i	41	i	i
CCCOc1ccc(/C=c2\sc3nc(-c4ccco4)nn3c2=O)cc1OCC	i	i	i	i	i	i	nt
CC(C)[C@@H](CO)N1Cc2nnn(Cc3ccccc3)c2-c2ccccc2S1(=O)=O	i	i	nt	nt	nt	i	nt
Oc1cccc2ccc(/C=C/c3ccccc3Br)nc12	i	i	i	i	52	i	45
COc1c(-c2ccc(O)c(O)c2)oc2cc(O)cc(O)c2c1=O	i	i	i	i	37	i	48
COc1cc(N=Nc2ccc(Br)cc2)cc(C=O)c1O	i	i	i	nt	46	i	56
CCCC(=O)NC(c1ccco1)c1cc(Cl)c2cccnc2c1O (stereo not given)	i	i	i	i	47	i	54
Cc1ccc(S(=O)(=O)n2ccc(-c3c(-c4ccc(F)cc4)noc3C)n2)cc1	i	i	nt	nt	nt	i	nt
CCOC(=O)c1cc2c(=Cc3ccc(N(C)C)cc3)c3ccccc3n2[n+]1C	i	i	i	nt	46	i	i
Oc1c(CN2CCCCC2)ccc2cccnc12	i	i	i	nt	73	i	69
O=C(O)c1ccc(N/N=C/c2ccc(-c3ccccc3)cc2)cc1	i	i	i	nt	i	i	nt
O=C(Nc1ccc2nc(-c3ccco3)c(-c3ccco3)nc2c1)N1CCN(c2ccccn2)CC1	22	30	34	i	43	48	i
Cc1ccc2c(c1)c1c(n2C)-c2[nH]ncc2CC1	21	i	i	i	37	i	i
O=C(COC(=O)c1ccc2ncsc2c1)NC(=O)NCc1ccccc1	i	i	i	i	39	i	i
O=C1C(NS(=O)(=O)c2ccc(Br)cc2)=C(N2CCCCC2)C(=O)c2ccccc21	i	i	i	i	i	i	nt
O=S(=O)(c1cc2ccccc2s1)n1c(CN2CCOCC2)nc2ccccc21	i	i	nt	nt	nt	i	nt
CCN(CC)C1CC(=O)N(c2cccc(C)c2)C1=O (stereo not given)	nt	nt	nt	i	nt	nt	nt
CCOC(=O)N=S(N)(=O)c1ccccc1 (stereo not given)	i	i	i	i	i	i	nt
